Entries after “also recorded” stand apart in the source; their conditions may differ. Like-named read-outs stand apart in the source and are kept apart here.
Key:
hDAT = hDAT (Homo sapiens, UniProt Q01959); assay: Inhibition of hDAT-mediated [3H]DA uptake into HEK293-hDAT cells; type: cell-based
[1] = system: extracellular dopamine in nucleus accumbens; assay: In vivo microdialysis of nucleus accumbens, dialysate dopamine; parameters: species or system rat; conditions: i.v.; for Effect on extracellular dopamine in nucleus accumbens: rat, methcathinone 0.3 then 1.0 mg/kg, 4-TFMAP 1.0 then 3.0 mg/kg
Procedure, shortened: (§1)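 Male Sprague-Dawley rats (300–350 g) under pentobarbital anaesthesia (60 mg/kg i.p.) get a jugular catheter and a nucleus accumbens guide cannula (1.6 mm lateral, 1.6 mm anterior to bregma, 6.0 mm below dura). Next morning, dialysate is collected every 20 min and assayed for DA and 5-HT by HPLC-ECD. After three stable baselines, two i.v. doses in saline (1 mL/kg) are given 60 min apart, with sampling for 120 min. Data are % of mean baseline; n=6 saline, 7 per drug; two-way ANOVA with Bonferroni.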

hNET [2] = target: T1, hNET (Homo sapiens, UniProt P23975); assay: Inhibition of hNET-mediated [3H]NE uptake into C6-hNET cells; type: cell-based
[3] = system: extracellular 5-HT in nucleus accumbens; assay: In vivo microdialysis of nucleus accumbens, dialysate 5-HT; conditions: rat, i.v.; for Effect on extracellular 5-HT in nucleus accumbens: methcathinone 0.3 then 1.0 mg/kg, 4-TFMAP 1.0 then 3.0 mg/kg
Procedure, shortened: as §1

rSERT = rSERT (Rattus norvegicus, UniProt P31652); assay: Drug-evoked [3H]5-HT release via rSERT in rat brain synaptosomes; type: biochemical; conditions: for Fold more potent than methcathinone as [3H]5-HT releasing agent: SERT release
hSERT [4] = target: T2, hSERT (Homo sapiens, UniProt P31645); assay: Inhibition of hSERT-mediated [3H]5-HT uptake into human platelets; type: cell-based
rNET = rNET (Rattus norvegicus, UniProt Q63380); assay: Drug-evoked [3H]MPP+ release via rNET in rat brain synaptosomes; type: biochemical
[5] = system: horizontal locomotor activity; assay: Horizontal locomotor activity during microdialysis; type: in vivo; conditions: rat, i.v.; methcathinone 0.3 then 1.0 mg/kg, 4-TFMAP 1.0 then 3.0 mg/kg
Procedure, shortened: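 Horizontal activity is recorded by a photobeam ring (2.54 cm spacing) in a 43 cm cubic arena, where rats stay overnight and during microdialysis. It is binned every 20 min, from 60 min before to 120 min after two sequential i.v. injections given 60 min apart (saline vehicle, 1 mL/kg). Data are normalized to % of three pre-injection bins and compared with saline controls (n=6; drugs n=7) by two-way ANOVA with Bonferroni.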

rDAT [6] = target: T3, rDAT (Rattus norvegicus, UniProt P23977); assay: Drug-evoked [3H]MPP+ release via rDAT in rat striatal synaptosomes; type: biochemical
[7] = system: horizontal locomotor activity; conditions: cited from earlier work; for Locomotor effects in vivo compared to methcathinone: ref Foley and Cozzi, 2003
hNET [8] = target: T1, hNET; conditions: read-out: NET [3H]NE uptake inhibition IC50, ref Cozzi et al., 1999; cited from earlier work
hSERT [9] = target: T2, hSERT; conditions: read-out: SERT [3H]5-HT uptake inhibition IC50, ref Cozzi et al., 1999; cited from earlier work
rDAT [10] = target: T3, rDAT; conditions: read-out: DAT [3H]DA uptake inhibition IC50, ref Cozzi et al., 1999; cited from earlier work
[11] = system: extracellular dopamine in nucleus accumbens; conditions: ref Baumann et al., 2012; Kehr et al. (2011); cited from earlier work
[12] = system: extracellular 5-HT in nucleus accumbens; conditions: ref Baumann et al., 2012; Kehr et al. (2011); cited from earlier work
human SERT = conditions: read-out: KM as SERT substrate, racemic, ref Cozzi and Foley, 2003; cited from earlier work
[13] = SERT [3H]5-HT release EC50, rat brain synaptosomes, mean ±S.E.M.
[14] = read-out: NET [3H]MPP+ release EC50, mean ±S.E.M.

hDAT, sequence (Q01959 whole entry): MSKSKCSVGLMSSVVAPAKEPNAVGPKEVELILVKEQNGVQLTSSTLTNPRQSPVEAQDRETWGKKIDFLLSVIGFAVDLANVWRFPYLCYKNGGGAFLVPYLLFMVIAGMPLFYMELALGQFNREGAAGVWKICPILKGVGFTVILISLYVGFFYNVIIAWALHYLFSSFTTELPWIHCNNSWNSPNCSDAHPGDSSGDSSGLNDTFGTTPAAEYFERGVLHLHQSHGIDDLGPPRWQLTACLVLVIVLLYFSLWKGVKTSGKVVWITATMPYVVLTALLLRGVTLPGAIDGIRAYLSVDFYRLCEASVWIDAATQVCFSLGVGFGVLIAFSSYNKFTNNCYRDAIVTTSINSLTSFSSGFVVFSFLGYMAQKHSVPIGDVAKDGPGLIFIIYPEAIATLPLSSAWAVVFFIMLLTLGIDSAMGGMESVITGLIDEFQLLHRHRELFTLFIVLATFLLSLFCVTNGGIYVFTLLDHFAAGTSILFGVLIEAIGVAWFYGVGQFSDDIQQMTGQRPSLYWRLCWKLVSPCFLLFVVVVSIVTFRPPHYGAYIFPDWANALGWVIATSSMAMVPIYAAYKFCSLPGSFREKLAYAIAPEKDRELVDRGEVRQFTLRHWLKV
T3 sequence (P23977 whole entry): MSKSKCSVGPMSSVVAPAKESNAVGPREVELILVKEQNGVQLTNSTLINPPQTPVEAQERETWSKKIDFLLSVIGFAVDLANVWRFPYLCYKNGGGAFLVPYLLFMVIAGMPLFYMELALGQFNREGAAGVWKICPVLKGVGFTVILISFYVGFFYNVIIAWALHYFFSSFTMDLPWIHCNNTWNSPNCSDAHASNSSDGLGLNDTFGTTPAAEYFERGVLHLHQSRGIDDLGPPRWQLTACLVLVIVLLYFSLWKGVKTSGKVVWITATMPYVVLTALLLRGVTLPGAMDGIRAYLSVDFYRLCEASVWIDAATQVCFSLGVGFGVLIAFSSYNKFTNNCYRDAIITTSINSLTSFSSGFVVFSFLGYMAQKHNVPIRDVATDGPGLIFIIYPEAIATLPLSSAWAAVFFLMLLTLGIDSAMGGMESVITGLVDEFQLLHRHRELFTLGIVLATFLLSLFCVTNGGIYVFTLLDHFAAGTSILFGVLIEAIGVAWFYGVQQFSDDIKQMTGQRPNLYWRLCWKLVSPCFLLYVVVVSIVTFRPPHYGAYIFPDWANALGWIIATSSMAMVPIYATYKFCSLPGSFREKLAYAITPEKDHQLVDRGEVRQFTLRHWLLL
T1 sequence (P23975 whole entry): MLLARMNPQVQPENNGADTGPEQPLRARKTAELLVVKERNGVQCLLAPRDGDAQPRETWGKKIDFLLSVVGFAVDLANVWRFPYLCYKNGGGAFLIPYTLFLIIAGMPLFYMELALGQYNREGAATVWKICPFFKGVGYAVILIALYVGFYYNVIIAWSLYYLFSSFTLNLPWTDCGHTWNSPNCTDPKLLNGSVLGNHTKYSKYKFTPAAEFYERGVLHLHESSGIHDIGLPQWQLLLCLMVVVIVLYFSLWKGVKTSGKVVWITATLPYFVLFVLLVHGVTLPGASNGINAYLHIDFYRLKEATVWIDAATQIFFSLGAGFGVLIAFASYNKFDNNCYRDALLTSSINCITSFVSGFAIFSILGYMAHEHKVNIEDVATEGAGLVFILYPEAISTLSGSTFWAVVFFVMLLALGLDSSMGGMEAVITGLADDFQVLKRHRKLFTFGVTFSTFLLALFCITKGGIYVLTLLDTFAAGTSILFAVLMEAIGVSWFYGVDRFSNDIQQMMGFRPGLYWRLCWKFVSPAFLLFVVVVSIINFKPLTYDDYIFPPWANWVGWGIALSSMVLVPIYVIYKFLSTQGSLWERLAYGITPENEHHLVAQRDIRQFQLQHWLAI
T2 sequence (P31645 whole entry): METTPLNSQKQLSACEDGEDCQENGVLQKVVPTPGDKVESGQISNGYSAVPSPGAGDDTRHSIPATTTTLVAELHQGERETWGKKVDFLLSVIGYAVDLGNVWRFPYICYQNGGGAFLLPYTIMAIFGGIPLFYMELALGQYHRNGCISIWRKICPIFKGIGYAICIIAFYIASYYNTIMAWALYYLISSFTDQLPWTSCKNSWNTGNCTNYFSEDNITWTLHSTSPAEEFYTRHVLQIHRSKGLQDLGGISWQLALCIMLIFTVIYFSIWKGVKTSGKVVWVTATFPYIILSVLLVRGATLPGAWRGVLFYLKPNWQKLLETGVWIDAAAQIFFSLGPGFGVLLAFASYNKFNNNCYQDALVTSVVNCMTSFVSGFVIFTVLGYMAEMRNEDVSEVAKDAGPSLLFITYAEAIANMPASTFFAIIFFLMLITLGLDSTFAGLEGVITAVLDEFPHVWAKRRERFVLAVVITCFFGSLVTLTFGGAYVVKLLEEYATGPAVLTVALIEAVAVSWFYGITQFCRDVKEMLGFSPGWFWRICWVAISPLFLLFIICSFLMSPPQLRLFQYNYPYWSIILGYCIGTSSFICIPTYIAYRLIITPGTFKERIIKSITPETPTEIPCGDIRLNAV
rSERT, sequence (P31652 whole entry): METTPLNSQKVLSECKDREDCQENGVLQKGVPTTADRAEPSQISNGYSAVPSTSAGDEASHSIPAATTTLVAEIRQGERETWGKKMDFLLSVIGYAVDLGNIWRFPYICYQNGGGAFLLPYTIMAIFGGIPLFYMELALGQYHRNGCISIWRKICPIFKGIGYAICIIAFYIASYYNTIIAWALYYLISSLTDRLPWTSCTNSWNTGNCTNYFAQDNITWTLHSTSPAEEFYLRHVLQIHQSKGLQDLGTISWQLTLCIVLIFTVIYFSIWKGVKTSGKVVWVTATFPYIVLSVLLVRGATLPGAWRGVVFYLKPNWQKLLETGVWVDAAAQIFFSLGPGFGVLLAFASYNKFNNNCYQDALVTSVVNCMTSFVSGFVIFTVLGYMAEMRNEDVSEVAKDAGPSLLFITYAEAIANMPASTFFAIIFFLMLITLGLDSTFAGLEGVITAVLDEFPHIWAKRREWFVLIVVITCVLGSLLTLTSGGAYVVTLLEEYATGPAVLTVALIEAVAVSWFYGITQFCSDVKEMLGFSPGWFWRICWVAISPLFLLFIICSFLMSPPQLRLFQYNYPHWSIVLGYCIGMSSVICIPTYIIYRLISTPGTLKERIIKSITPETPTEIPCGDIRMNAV
rNET, sequence (Q63380 1-617): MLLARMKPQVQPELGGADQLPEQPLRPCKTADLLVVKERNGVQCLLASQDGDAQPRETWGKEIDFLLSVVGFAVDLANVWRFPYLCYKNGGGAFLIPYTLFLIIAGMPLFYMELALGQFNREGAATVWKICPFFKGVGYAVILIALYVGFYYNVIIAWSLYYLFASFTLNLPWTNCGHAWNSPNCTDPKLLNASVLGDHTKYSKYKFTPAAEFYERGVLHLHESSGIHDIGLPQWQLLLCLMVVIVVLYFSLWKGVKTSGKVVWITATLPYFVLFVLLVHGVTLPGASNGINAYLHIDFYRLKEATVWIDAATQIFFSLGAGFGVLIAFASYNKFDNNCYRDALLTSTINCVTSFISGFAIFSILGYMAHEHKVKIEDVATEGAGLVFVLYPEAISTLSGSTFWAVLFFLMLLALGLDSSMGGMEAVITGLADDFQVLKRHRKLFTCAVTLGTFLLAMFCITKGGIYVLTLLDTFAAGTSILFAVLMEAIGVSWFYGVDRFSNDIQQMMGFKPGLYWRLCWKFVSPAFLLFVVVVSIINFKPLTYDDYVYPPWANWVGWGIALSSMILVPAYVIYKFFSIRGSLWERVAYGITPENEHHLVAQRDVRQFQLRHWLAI

With CNC(C)C(=O)c1ccc(C(F)(F)F)cc1 (centres unmarked) [4-TFMAP, 2-(methylamino)-1-(4-trifluoromethylphenyl)propan-1-one] the IC50 (hDAT) was 200 ± 50 µM, the “Effect on extracellular dopamine in nucleus accumbens” value [1] was “no effect; also recorded: did not stimulate dopamine release” and the IC50 (hNET [2]) was 3 ± 0.9 µM. For the same compound, the “Potency on dialysate 5-HT relative to methcathinone” value ([3]; nucleus accumbens) was “approximately 1/3”, the “Effect on extracellular 5-HT in nucleus accumbens” value [3] was “increased extracellular 5-HT; also recorded: dose-related increase in 5-HT efflux” and the EC50 (rSERT; EC50 for [3H]5-HT release at rSERT, rat brain synaptosomes) was 0.186 µM. For the same compound, the EC50 (rSERT; [13]) was 0.19 ± 0.03 µM, the “Fold more potent than methcathinone as [3H]5-HT releasing agent” value (rSERT) was 10 fold and the IC50 (hSERT [4]) was 4.5 ± 0.6 µM. The EC50 (rNET; read-out: EC50 for [3H]MPP+ release at rNET) was 0.867 µM, the EC50 (rNET; [14]) was 0.9 ± 0.3 µM and the “Effect on horizontal locomotor activity” value [5] was “no effect; also recorded: nor did it stimulate locomotor activity”. The EC50 (rDAT [6]) was 2.7 ± 0.3 µM.
In the case of CNC(C)C(=O)c1ccccc1C(F)(F)F (centres unmarked) [2-TFMAP, 2-(methylamino)-1-(2-tri-fluoromethylphenyl)propan-1-one], the IC50 (hDAT) is reported as 689 ± 160 µM, the IC50 (hNET [2]) is reported as 10 ± 3 µM and the EC50 (rSERT; [13]) is reported as 8.4 ± 0.8 µM. The IC50 (hSERT [4]) was 239 ± 13 µM, the EC50 (rNET; [14]) was 2.2 ± 0.3 µM and the EC50 (rDAT [6]) was 8 ± 0.9 µM.
For CNC(C)C(=O)c1cccc(Br)c1 (centres unmarked) [3-bromomethcathinone], the “Locomotor effects in vivo compared to methcathinone” value [7] is listed as “fewer locomotor effects”.
For CNC(C)C(=O)c1cccc(C(F)(F)F)c1 (centres unmarked) [3-TFMAP, 2-(methylamino)-1-(3-trifluoromethylphenyl)propan-1-one], the IC50 (hDAT) was 136 ± 8 µM, the IC50 (hNET [2]) was 3 ± 0.8 µM and the EC50 (rSERT; [13]) was 0.38 ± 0.06 µM. The “Fold more potent than methcathinone as [3H]5-HT releasing agent” value (rSERT) was 10 fold, the IC50 (hSERT [4]) was 11.3 ± 0.4 µM and the EC50 (rNET; [14]) was 2.7 ± 0.8 µM. It also gave an EC50 (rDAT [6]) of 0.61 ± 0.09 µM.
For CNC(C)C(=O)c1ccccc1 (centres unmarked) [Methcathinone, reference compound], the “Potency as dopamine releasing agent relative to 5-HT releaser in vivo” value ([1]; rat nucleus accumbens) is listed as “about twice as potent”, the “Effect on extracellular dopamine in nucleus accumbens” value [1] is listed as “large dose-dependent increases” and the IC50 (hNET [8]) is listed as 0.5 ± 0.1 µM. For the same compound, the “Effect on extracellular 5-HT in nucleus accumbens” value [3] was “large dose-dependent increases”, the EC50 (rSERT; read-out: SERT [3H]5-HT release EC50, rat brain synaptosomes, mean ±S.E.M.) was 4 ± 1 µM and the IC50 (hSERT [9]) was 35 ± 5 µM. The EC50 (rNET; [14]) was 0.02 ± 0.003 µM, the IC50 (rDAT [10]) was 0.36 ± 0.06 µM and the EC50 (rDAT [6]; read-out: DAT [3H]MPP+ release EC50, rat striatal synaptosomes, mean ±S.E.M.) was 0.02 ± 0.001 µM.
In the case of CNC(C)C(=O)c1ccc(Br)cc1 (centres unmarked) [4-bromomethcathinone], the “Locomotor effects in vivo compared to methcathinone” value [7] is listed as “fewer locomotor effects”.
For CNC(C)C(=O)c1ccc(C)cc1 (centres unmarked) [mephedrone, 4-methylmethcathinone], the “Effect on DA release in nucleus accumbens” value [11] is listed as “stimulated both 5-HT and DA release”, the “Effect on 5-HT release in nucleus accumbens” value [12] is listed as “stimulated both 5-HT and DA release” and the “Effect on locomotor activity” value ([7]; 1 and 3 mg/kg, ref Baumann et al., 2012, Kehr et al. (2011)) is listed as “dose-related locomotor stimulation”.
For [^3H]methcathinone, the Km (human SERT) is given as 0.244 µM.

— article PMC3656655 (European journal of pharmacology, 2012)
